Bioassay records as filed in PubChem BioAssay.
Sampled rows, rich in hits. Any-hit rate of the full collection: about 9.6%.
TNAP inh no acc: blocks human TNAP activity with no phosphate acceptor present; inhibition, % at 20 µM; AID 1012; hit rate 0.26% among 200,000; P05186; purified TNAP, CDP-star luminescence, 30 min;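 active = tissue-nonspecific alkaline phosphatase inhibition above about 50% at 20 µM in the single-dose screen, limit read from the data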
Target sequence (P05186 whole entry, looked up): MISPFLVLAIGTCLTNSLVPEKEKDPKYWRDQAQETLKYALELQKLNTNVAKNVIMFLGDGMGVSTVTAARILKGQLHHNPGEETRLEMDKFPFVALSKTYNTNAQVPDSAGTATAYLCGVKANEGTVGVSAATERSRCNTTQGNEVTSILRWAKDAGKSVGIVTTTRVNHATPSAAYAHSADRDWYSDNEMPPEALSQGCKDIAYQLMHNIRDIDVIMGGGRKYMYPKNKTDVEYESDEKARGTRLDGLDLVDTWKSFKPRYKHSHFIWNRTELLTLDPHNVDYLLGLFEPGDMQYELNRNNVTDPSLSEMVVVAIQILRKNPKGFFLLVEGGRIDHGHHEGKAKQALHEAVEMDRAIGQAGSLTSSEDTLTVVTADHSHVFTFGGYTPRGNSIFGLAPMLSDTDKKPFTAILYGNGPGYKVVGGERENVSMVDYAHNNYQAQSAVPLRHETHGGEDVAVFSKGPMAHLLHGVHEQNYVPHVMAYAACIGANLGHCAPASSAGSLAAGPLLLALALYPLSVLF
TNAP inh hiacc: TNAP (human) inhibition, high acceptor | P05186 | purified TNAP, CDP-star luminescence, 1 M DEA | inhibition, % at 20 µM | hit rate 0.03% among 200,000;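 active = over 50% inhibition of tissue-nonspecific alkaline phosphatase at 20 µM in the single-dose screen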
bCat KO growth: beta-catenin-lacking colon tumor cell growth suppression | HCT116 beta-catenin knockout viability, CellTiter-Glo, 60 h; stronger effect = lower value | viability, % at 10 µM | hit rate 1.5% among 140,000 | AID 818;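 active = viability at or under a set limit, the compound median less 4 SD, cut at about 6% in these data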
HCT116 PTEN-null: PTEN-deleted cell growth suppression. HCT116 PTEN-null viability, CellTiter-Glo, 60 h; stronger effect = lower value. viability, % at 10 µM. hit rate 1.2% among 140,000;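 active = viability at or below a set limit, 4 SD under the median of all tested compounds, cut at about 3.7% in these data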;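 also: PTEN knockout HCT116 line with beta catenin targeted HCT116 as companion control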
L major viab: inhibitors of Leishmania major promastigote growth. Leishmania major promastigotes, resazurin fluorescence viability. inhibition, % at 10 µM. hit rate 9% among 200,000. AID 1063; in the data active = inhibition above about 50%;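 also: promastigotes grown with compound for 44 hours at 28 °C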
TNAP act hi DEA: activators of human TNAP at high phosphate acceptor concentration; P05186; activation factor at 20 µM; AID 1136; 200,000 tested, under 10 active; purified TNAP, CDP-star luminescence, 1 M DEA, 30 min; stronger effect = higher value; 0 = EDTA background, 1 = DMSO-only activity;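 active = activation factor at least 2 at 20 µM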
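Test system – human TNAP · Doses – 20 µM single point · Incubation – 30 min, room temperature · Signal – luminescent substrate turnover signal · Read-out basis – activation factor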
Large screens that a line does not name were inactive.

CCCOc1ccc(OCCOCCN2CCc3ccccc3C2)cc1	L major viab 97
COc1ccc(-n2ncc(N(C)n3cccc3)c(Cl)c2=O)cc1	none
S=C(NCCCN1CCOCC1)Nc1ccc(Cl)c(Cl)c1	L major viab 95
Cc1ccc(CN2CCNC(=O)C2CC(=O)NCC(F)(F)F)o1 (stereo not given)	none (no result: bCat KO growth, HCT116 PTEN-null)
CC1=CC(C)(C)Nc2ccc(OC(=O)c3cccnc3)cc21	bCat KO growth 0.7, HCT116 PTEN-null 1.1, L major viab 101
Cc1ccc2oc(-c3cccc(NC(=O)C4CCCO4)c3)nc2c1 (stereo not given)	none
CCOC(=O)C1CCN(Cc2ccc(OC)c(C)c2OC)CC1	L major viab 64
CN(C)c1nc(NCc2ccccc2)nc(N/N=C/c2cccc(Br)c2)n1	L major viab 52 (no result: bCat KO growth, HCT116 PTEN-null)
Oc1ccc(/C=N/N=C/c2ccc(O)cc2)cc1	none (no result: bCat KO growth, HCT116 PTEN-null)
C=CCn1c(SCC(=O)c2[nH]c(C)c(C(=O)OC)c2C)nc2scc(-c3ccc(OC)c(OC)c3)c2c1=O	bCat KO growth 4.1, HCT116 PTEN-null 2.5
O=C(C1CCN(Cc2ccccc2)CC1)N1CCN(C/C=C/c2ccccc2)CC1	none
O=[N+]([O-])c1nn(-c2cccc(Cl)c2)n(O)c1=NCc1cccnc1	none
Cc1ccc(C)c(OCC(O)CN2CCC(CN3C(=O)c4cccc5cccc(c45)C3=O)CC2)c1 (stereo not given)	bCat KO growth 1.2, HCT116 PTEN-null 1.2, L major viab 100
Nc1ccc(N2CCN(c3ccc(Cl)c(Cl)c3)CC2)cc1	L major viab 98
CC(=O)C(/C=N/c1ncc(C(F)(F)F)cc1Cl)=C(\C)O	none (no result: bCat KO growth, HCT116 PTEN-null)
O=C(NCCc1ccccc1)C(c1cccs1)N(C(=O)c1csnn1)C1CC1 (stereo not given)	none
O=C(COC(=O)c1ccc(-c2ccc([N+](=O)[O-])cc2)o1)NC(=O)NC12CC3CC(CC(C3)C1)C2	L major viab 98
CN(C)c1ccc(Nc2nc(N)c([N+](=O)[O-])c(N3CCOCC3)n2)cc1	none
Cc1ccccc1NC(=O)c1ccc(-c2ccc(Cl)cc2Cl)o1	none
CCCN(CCC)CC(O)CN(c1ccccc1)S(=O)(=O)c1ccc(C)cc1 (stereo not given)	L major viab 97
CCOC(=O)c1c(C)nc2sc3c(=O)n(-c4ccc(C(C)=O)cc4)cnc3c2c1-c1ccc(Cl)cc1	none
CN1/C(=C\C(=O)CN2C(=O)NC3(CCCCCC3)C2=O)C(C)(C)c2ccccc21	L major viab 96
COc1cc(/C=C(\C#N)c2nc3ccc(C)cc3[nH]2)c([N+](=O)[O-])cc1OC	L major viab 98
CCOC(=O)Cc1c(C)nc2c(-c3cccc(Br)c3)c[nH]n2c1=O	none
Cc1ccc(Nc2c(-c3ccccc3O)nc3cnccn23)cc1	L major viab 79 (no result: bCat KO growth, HCT116 PTEN-null)
CCOC(=O)N1CCN(CC(O)COCc2ccccc2)CC1 (stereo not given)	L major viab 66
COc1ccc(-c2nnc3n2-c2ccccc2SC3)cc1OC	none
CCN1CCN(Cc2ccc(OC)c(OCc3ccccc3)c2)CC1	none
CSc1ccccc1NC(=O)c1cc2ncc(Br)cn2n1	none (no result: bCat KO growth, HCT116 PTEN-null)
CCOc1ccc2oc(-c3ccccc3)c(C(=O)N3CCN(CCO)CC3)c2c1	none
CC1CCCC(C)N1C(=O)COC(=O)c1ccc(O)cc1 (stereo not given)	none
O=C(Nc1cc(C(F)(F)F)ccc1N1CCOCC1)c1ccccc1	none
CCCN(CCC)S(=O)(=O)c1ccc(C(=O)Nc2nnc(COC)o2)cc1	none (no result: bCat KO growth, HCT116 PTEN-null)
COc1ccc(C(=O)c2ccc(OC)c3cccc(O)c23)cc1OC	none
COc1ccc(/C=N/NC(=O)c2cccc(NC(=O)c3ccccc3Cl)c2)c(OC)c1	L major viab 53 (no result: bCat KO growth, HCT116 PTEN-null)
COc1cccc2sc(N3CCN(c4nc5ccccc5s4)CC3)nc12	bCat KO growth 1.8, HCT116 PTEN-null 2.4
COc1cc2c(cc1NC(=O)c1cc(-c3ccccn3)nc3ccccc13)oc1ccccc12	bCat KO growth 6.1
